Out of some 360,000 compounds screened, about 950 (0.26%) were called active.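 The calls were made as follows: active = inhibition above a per-plate limit, mean inhibition of low control wells plus 3 SD (cut at about 25% in these data); inactive = the rest.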 The entries come from a sample that favours actives as a whole.
These compounds were tested against ADP-ribosylation factor GTPase-activating protein 1 (Rattus norvegicus) (UniProt Q62848) (assay: inhibitors of rat ARFGAP1 GAP activity, primary screen, biochemical, fluorescence polarization, GDP tracer (AID 651572;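 also: 0% = DMSO wells with enzyme and 100% = wells lacking Arfgap1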)). Settings: Arfgap1-stimulated ARF1 GTP hydrolysis, GDP FP detection; at 16.5 µM; stronger effect = higher value.
Sequence of ADP-ribosylation factor GTPase-activating protein 1 (Rattus norvegicus) (Q62848 1-136 limits assumed): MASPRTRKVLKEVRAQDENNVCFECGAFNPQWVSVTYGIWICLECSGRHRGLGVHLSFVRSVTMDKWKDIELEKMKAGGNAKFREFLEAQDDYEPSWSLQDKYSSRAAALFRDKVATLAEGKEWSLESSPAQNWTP
How it was run: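 Assay system: Rat Arfgap1 GAP domain (His6, aa 1-136), purified enzyme | Buffer or medium: HEPES 25 mM pH 7.5, NaCl 150 mM, MgCl2, DTT | Schedule: GTP hydrolysis reaction 2 h at 25 °C | Signal: FP of antibody-bound GDP Alexa 633 tracer, ex 620/em 688 nm | Measure: Percent inhibition of Arfgap1-stimulated GTP hydrolysis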
With `COc1ccccc1OCC(=O)OCn1c(SC)nnc(C)c1=O` the inhibition was 25.6% (active). `COc1ccccc1OCc1nnc(SCC(N)=O)n1-c1ccccc1` was tested, and the inhibition was 3.32% (inactive). In the case of `CCOC(=O)c1ccc(Nc2cc3ccccc3c(=O)[nH]2)cc1`, the inhibition is reported as 25.9% (active). For `COc1ccc(NC(=O)N(C)C[C@@H]2OCCCC[C@@H](C)Oc3ccc(NC(=O)NC4CCCCC4)cc3C(=O)N([C@H](C)CO)C[C@@H]2C)cc1`, the inhibition was -0.56% (inactive). With `CC(C)(C)C(c1nc2ccccc2[nH]1)n1c(Cc2csc3ccccc23)nc2ccccc21` (stereo not given) the inhibition was 0.81% (inactive). In the case of `CC(C)n1c(=O)[nH]c2cc(C(=O)Nc3ccccc3)ccc21`, the inhibition is reported as 9.47% (inactive). `COc1ccc(CNC(=O)C(Cc2ccccc2)n2cccc2)cc1` (stereo not given) was tested, and the inhibition was 33.6% (active). In the case of `COc1ccc(C)cc1NC(=O)CSc1ccc(Cl)cc1`, the inhibition is reported as -5.43% (inactive). `Nc1nc2c(ncn2[C@@H]2O[C@H](C(=O)N[C@@H](Cc3ccccc3)C(=O)NCc3ccccc3)[C@@H](O)[C@H]2O)c(=O)[nH]1` was tested, and the inhibition was -1.71% (inactive). For `C[C@H]1[C@H](c2ccccc2)Oc2cc(Br)ccc2S(=O)(=O)N1Cc1cccc(F)c1`, the inhibition was -1.97% (inactive). For `CCCCCCCCN1C(=O)[C@@H](CC(=O)N2CCN(C(=O)OCC)CC2)C[C@@]2(C(=O)OC)C1=C[C@H](C1CCCC1)O[C@@H]2C`, the inhibition was -12.9% (inactive). `O=C(N[C@H](Cc1ccccc1)C(=O)N1CCCN(Cc2cccs2)CC1)[C@H]1O[C@@H](n2ccc(=O)[nH]c2=O)[C@H](O)[C@@H]1O` was tested, and the inhibition was 17.7% (inactive). `Nc1ccc(S(=O)(=O)Nc2nccc(/C=C/c3ccc(Br)s3)n2)cc1` was tested, and the inhibition was 33.6% (active). With `COC(=O)[C@]1(Cc2ccccc2)NC=C(C(=O)c2ccccc2)[C@@H]1c1cccc(OC)c1` the inhibition was 1.68% (inactive). `Nc1[nH]c(C(=O)c2ccccc2)c(-c2ccc(Cl)cc2Cl)c1C(=O)c1ccccc1` was tested, and the inhibition was -3.18% (inactive). For `O=C(CN1CCN(c2ccccn2)CC1)NCc1cccs1`, the inhibition was 19.2% (inactive). In the case of `O=C(O)CCn1cc(/C=C/C(=O)c2ccc(Cl)cc2)c(-c2cccc(Br)c2)n1`, the inhibition is reported as 26.5% (active). `O=C(NCc1ccccc1)c1ccc(CNc2c(N3CCCC3)c(=O)c2=O)cc1` was tested, and the inhibition was -4.58% (inactive). In the case of `COC(=O)c1c(-c2ccc(OC)cc2)c2c(c3c4ccccc4n(S(=O)(=O)c4ccc(C)cc4)c13)C(=O)N(C)C2`, the inhibition is reported as 2.2% (inactive). For `CCO[C@H]1OC(C(=O)N2CCCCCCC2)=C[C@@H](c2ccc(C(F)(F)F)cc2)[C@@H]1CCCO`, the inhibition was 5.85% (inactive). In the case of `COc1cc(C2C(C(=O)c3ccco3)=C(O)C(=O)N2c2cc(C)on2)ccc1OCc1ccccc1` (stereo not given), the inhibition is reported as -0.46% (inactive). For `O=S1(=O)c2c(cccc2N2CCCC2)O[C@H](COCc2ccccc2)CN1C1CC1`, the inhibition was -15.6% (inactive). With `Cc1ccc2nc(SCC(=O)N3CC(C)OC(C)C3)nc(=O)n2c1` (stereo not given) the inhibition was 83.6% (active). In the case of `CC[C@H](NC(=O)[C@H](Cc1ccccc1)NC(=O)[C@H]1O[C@@H](n2cnc3c(=O)[nH]c(N)nc32)[C@H](O)[C@@H]1O)c1ccccc1`, the inhibition is reported as 10% (inactive). With `CCNS(=O)(=O)c1ccc(NC(=O)c2cncc(Br)c2)cc1` the inhibition was -3.5% (inactive). `C[C@@H](CN1C2=NC[C@@H](Cc3ccccc3)N2C[C@H]1Cc1ccc(O)cc1)NC(=O)CCC1CCCCC1` was tested, and the inhibition was 6.99% (inactive). With `O=C(NCc1ccccc1)[C@H]1CCCN1C(=O)[C@H]1CCCN1C(=O)N1CCOCC1` the inhibition was -1.77% (inactive). With `O=C(CN1CCN(c2ccc(Cl)cc2)CC1)NCc1cccs1` the inhibition was -5.05% (inactive). In the case of `O=c1[nH]c(-c2ccccc2)cn1C1CCN(Cc2ccc(-c3nc4ccc(F)cc4nc3-c3ccccc3)cc2)CC1`, the inhibition is reported as 6.41% (inactive). For `CCCCOCC1CN(CCCC)S(=O)(=O)c2c(Oc3ccc(F)cc3)cccc2O1` (stereo not given), the inhibition was -16.2% (inactive).
